Test results as given in ChEMBL document CHEMBL2062453, “Lead optimization through VLAK protocol: new annelated pyrrolo-pyrimidine derivatives as antitumor agents” (2012).

Legend:
Assay type in all cases: functional
[1] = test system: Hs-578T; experiment: Cytotoxicity against human Hs578T cells assessed as cell growth at 10 uM after 48 hrs by SRB assay relative to control; conditions: read-out: Activity
Outline: (§1)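 NCI primary screen of about 60 human tumour lines. Cells inoculated and preincubated, then a single test concentration added and cultures incubated 48 h. Result given as percent growth (G%) of treated versus untreated control cells.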

[2] = test system: UO-31; experiment: Cytotoxicity against human UO31 cells assessed as cell growth at 10 uM after 48 hrs by SRB assay relative to control; conditions: UO-31, 48 h, read-out: Activity
Outline: (§2)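 NCI single-dose primary screen across about 60 human tumour lines. Each line was inoculated and preincubated on microtiter plates, then exposed to one concentration of agent for 48 h. Growth is reported as percent growth (G%) of treated cells versus untreated control cells.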

[3] = test system: A498; experiment: Cytotoxicity against human A498 cells assessed as cell growth at 10 uM after 48 hrs by SRB assay relative to control; conditions: A498, 48 h, read-out: Activity; outline: as §1
[4] = test system: HOP-92; experiment: Cytotoxicity against human HOP92 cells assessed as cell growth at 10 uM after 48 hrs by SRB assay relative to control; conditions: HOP-92, 48 h, read-out: Activity; outline: as §1
[5] = test system: SNB-19; experiment: Cytotoxicity against human SNB19 cells assessed as cell growth at 10 uM after 48 hrs by SRB assay relative to control; conditions: SNB-19, 48 h, read-out: Activity
[6] = test system: SK-MEL-2; experiment: Cytotoxicity against human SK-MEL-2 cells assessed as cell growth at 10 uM after 48 hrs by SRB assay relative to control; conditions: SK-MEL-2, 48 h, read-out: Activity
[7] = test system: SK-MEL-28; experiment: Cytotoxicity against human SK-MEL-28 cells assessed as cell growth at 10 uM after 48 hrs by SRB assay relative to control; conditions: SK-MEL-28, 48 h, read-out: Activity
[8] = test system: MDA-MB-231; experiment: Cytotoxicity against human MDA-MB-231 cells assessed as cell growth at 10 uM after 48 hrs by SRB assay relative to control; conditions: MDA-MB-231, 48 h, read-out: Activity; outline: as §1
[9] = test system: NCI/ADR-RES; experiment: Cytotoxicity against human NCI/ADR-RES cells assessed as cell growth at 10 uM after 48 hrs by SRB assay relative to control; conditions: read-out: Activity
[10] = test system: SF-295; experiment: Cytotoxicity against human SF295 cells assessed as cell growth at 10 uM after 48 hrs by SRB assay relative to control; conditions: SF-295, 48 h, read-out: Activity
[11] = test system: HCC 2998; experiment: Cytotoxicity against human HCC2998 cells after 48 hrs by SRB assay; conditions: HCC 2998, 48 h; for TGI: read-out: pTGI (converted)
Outline: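 NCI 60-cell five-dose screen. Cells grown in RPMI 1640 with 5% FBS and 2 mM glutamine, plated at 5000–40,000 cells/well, and preincubated 24 h at 37 °C in 5% CO2. Time-zero plates fixed with TCA. Five serial dilutions of DMSO stock added, then 48 h exposure. TCA fixation, 0.4% SRB staining, absorbance read at 515 nm. GI50 from [(Ti−Tz)/(C−Tz)]×100 = 50.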

[12] = test system: SF-268; experiment: Cytotoxicity against human SF268 cells assessed as cell growth at 10 uM after 48 hrs by SRB assay relative to control; conditions: SF-268, 48 h, read-out: Activity
[13] = test system: SK-OV-3; experiment: Cytotoxicity against human SKOV3 cells assessed as cell growth at 10 uM after 48 hrs by SRB assay relative to control; conditions: SK-OV-3, 48 h, read-out: Activity
[14] = test system: OVCAR-4; experiment: Cytotoxicity against human OVCAR4 cells assessed as cell growth at 10 uM after 48 hrs by SRB assay relative to control; conditions: OVCAR-4, 48 h, read-out: Activity
[15] = test system: SF-539; experiment: Cytotoxicity against human SF539 cells assessed as cell growth at 10 uM after 48 hrs by SRB assay relative to control; conditions: SF-539, 48 h, read-out: Activity
[16] = test system: U-251; experiment: Cytotoxicity against human U251 cells assessed as cell growth at 10 uM after 48 hrs by SRB assay relative to control; conditions: U-251, 48 h, read-out: Activity; outline: as §2
[17] = test system: PC-3; experiment: Cytotoxicity against human PC3 cells assessed as cell growth at 10 uM after 48 hrs by SRB assay relative to control; conditions: PC-3, 48 h, read-out: Activity
[18] = test system: KM12; experiment: Cytotoxicity against human KM12 cells assessed as cell growth at 10 uM after 48 hrs by SRB assay relative to control; conditions: KM12, 48 h, read-out: Activity; outline: as §1
[19] = test system: CAKI-1; experiment: Cytotoxicity against human Caki1 cells assessed as cell growth at 10 uM after 48 hrs by SRB assay relative to control; conditions: CAKI-1, 48 h, read-out: Activity; outline: as §1
[20] = test system: LOX IMVI; experiment: Cytotoxicity against human LOXIMVI cells assessed as cell growth at 10 uM after 48 hrs by SRB assay relative to control; conditions: read-out: Activity; outline: as §1
[21] = test system: HT-29; experiment: Cytotoxicity against human HT-29 cells assessed as cell growth at 10 uM after 48 hrs by SRB assay relative to control; conditions: HT-29, 48 h, read-out: Activity; outline: as §1
[22] = test system: ACHN; experiment: Cytotoxicity against human ACHN cells assessed as cell growth at 10 uM after 48 hrs by SRB assay relative to control; conditions: read-out: Activity; outline: as §1
[23] = test system: MCF7; experiment: Cytotoxicity against human MCF7 cells assessed as cell growth at 10 uM after 48 hrs by SRB assay relative to control; conditions: MCF7, 48 h, read-out: Activity; outline: as §1
[24] = test system: OVCAR-5; experiment: Cytotoxicity against human OVCAR5 cells assessed as cell growth at 10 uM after 48 hrs by SRB assay relative to control; conditions: OVCAR-5, 48 h, read-out: Activity
[25] = test system: NCI-H23; experiment: Cytotoxicity against human NCI-H23 cells assessed as cell growth at 10 uM after 48 hrs by SRB assay relative to control; conditions: NCI-H23, 48 h, read-out: Activity
[26] = test system: T47D; experiment: Cytotoxicity against human T47D cells assessed as cell growth at 10 uM after 48 hrs by SRB assay relative to control; conditions: read-out: Activity; outline: as §2
[27] = test system: HCC 2998; experiment: Cytotoxicity against human HCC2998 cells assessed as cell growth at 10 uM after 48 hrs by SRB assay relative to control; conditions: HCC 2998, 48 h, read-out: Activity; outline: as §1
[28] = test system: CCRF-CEM; experiment: Cytotoxicity against human CCRF-CEM cells assessed as cell growth at 10 uM after 48 hrs by SRB assay relative to control; conditions: read-out: Activity; outline: as §1
[29] = test system: SR; experiment: Cytotoxicity against human SR cells assessed as cell growth at 10 uM after 48 hrs by SRB assay relative to control; conditions: read-out: Activity; outline: as §2

| SMILES | growth at 10 µM [1] [%] | growth at 10 µM [2] [%] | growth at 10 µM [3] [%] | growth at 10 µM [5] [%] | growth at 10 µM [6] [%] | growth at 10 µM [7] [%] | growth at 10 µM [8] [%] | growth at 10 µM [9] [%] | growth at 10 µM [10] [%] | GI50 [11] [µM] | LC50 [11] [µM] | TGI [11] [µM] | growth at 10 µM [12] [%] | growth at 10 µM [13] [%] | growth at 10 µM [14] [%] | growth at 10 µM [15] [%] | growth at 10 µM [16] [%] | growth at 10 µM [18] [%] | growth at 10 µM [19] [%] | growth at 10 µM [20] [%] | other results |
| --- | --- | --- | --- | --- | --- | --- | --- | --- | --- | --- | --- | --- | --- | --- | --- | --- | --- | --- | --- | --- | --- |
| CSC1=Nc2c(c(C)c(-c3ccccc3)n2CCCCl)C2=NC(=O)CN12 | 85 | 57 | 47 | 81 | 75 | 56 | 65 | 58 | 43 | 4.57 | 64.6 | 19.5 | 77 | 88 | 76 | 62 | 52 | 26 | 58 | 50 | growth at 10 µM [4]: 65%; growth at 10 µM [17]: 69%; growth at 10 µM [21]: 23%; growth at 10 µM [22]: 88%; growth at 10 µM [23]: 36%; growth at 10 µM [24]: 86%; growth at 10 µM [25]: 78%; growth at 10 µM [26]: 72%; growth at 10 µM [27]: 72%; growth at 10 µM [28]: 52%; growth at 10 µM [29]: 13% |
| CSC1=Nc2c(c(C)c(-c3ccccc3)n2CCCN2CCCCC2)C2=NC(=O)CC(C)N12 (stereo not given) | 11 | 57 | 81 | 20 | 63 | 43 | 70 | 82 | 39 | 3.24 | 61.7 | 16.2 | 66 | 27 | 44 | 79 | 12 | 2 | 67 | 42 | growth at 10 µM [21]: 21%; growth at 10 µM [22]: 67%; growth at 10 µM [23]: 14%; growth at 10 µM [24]: 83%; growth at 10 µM [25]: 63%; growth at 10 µM [26]: -2%; growth at 10 µM [27]: 61%; growth at 10 µM [28]: 21%; growth at 10 µM [29]: 2% |
